Source: ChEMBL document CHEMBL1158503, “Design and preliminary structure-activity relationship of redox-silent semisynthetic tocotrienol analogues as inhibitors for breast cancer proliferation and invasion” (Bioorg Med Chem, 2010)
Activity calls are given as the source filed them. The rule behind the calls is not given here.

Columns and labels:
[1] = tested on: MDA-MB-231; experiment: Antiproliferative activity against human MDA-MB-231 cells after 96 hrs by MTT assay; format: functional, cell-based; conditions: MDA-MB-231, 96 h
In short: (§1)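 Cells were grown in RPMI with 10% FBS, 2 mmol/L glutamine and penicillin/streptomycin at 37 °C, 5% CO2. They were seeded at 8 × 10^3 cells/well and left to attach for 24 h. Medium was then changed to serum-free RPMI containing compound at 20, 10, 5 or 2 µM for 96 h. MTT was added for 4 h, then solubilized, and A570 read. Cell number came from a hemocytometer standard curve. IC50 was taken by nonlinear regression of log concentration vs cells/well.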

[2] = tested on: MCF7; experiment: Antiproliferative activity against human MCF7 cells after 96 hrs by MTT assay; format: functional, cell-based; conditions: MCF7, 96 h; in short: as §1
[3] = tested on: MDA-MB-231; experiment: Antiinvasive activity in human MDA-MB-231 at 5 uM after 24 hrs by BME cell invasion assay; format: functional, cell-based
In short: (§2)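 Cultrex 96-well BME invasion kit (Boyden-type, 8 µm PET membrane), BME 1X coat set overnight at 37 °C. 50,000 MDA-MB-231 cells in serum-free RPMI put in the top chamber with compound at 5 µM. The lower chamber held RPMI with 10% FBS, fibronectin and 10 nM fMLP as chemoattractants. Migration ran 24 h at 37 °C. Invaded cells were loaded with calcein-AM for 1 h and read by fluorescence (ex 485/em 520 nm).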

[4] = Antiproliferative activity against mouse +SA cells after 4 days by MTT assay; format: functional, cell-based; conditions: +SA cell, 96 h
In short: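 +SA mouse mammary epithelial cells were kept in serum-free medium with 10 ng/mL EGF and 10 µg/mL insulin as mitogens. They were plated at 5 × 10^4 cells/well, 6 wells/group, and fed compound at 0.01–1000 µM. Viable cell number was measured by MTT after 4 days of culture.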

[5] = Ratio of IC50 for gamma-tocotrienol to IC50 for drug against mouse +SA cells after 4 days by MTT assay; format: functional, +SA cell
[6] = tested on: MDA-MB-231; experiment: Antiinvasive activity in human MDA-MB-231 assessed as cell migration at 5 uM after 24 hrs by BME cell invasion assay; format: functional, cell-based; in short: as §2
[7] = Inhibition of EGF-dependent mouse +SA cells growth; format: functional, +SA cell

Row | SMILES | IC50 [1] [µM] | IC50 [2] [µM] | Activity [3] | other results
1 | Cc1c(C)c2c(c(C)c1OC(=O)CCC(=O)O)CC[C@@](C)(CCCC(C)CCCC(C)CCCC(C)C)O2 (some centres undefined) |  | > 368 |  | 
2 | CC(C)=CCC/C(C)=C/CC/C(C)=C/CC[C@]1(C)CCc2cc(O)cc(C)c2O1 [DELTA-TOCOTRIENOL] | > 10 | 15.5 |  | 
3 | COc1cc2c(c(C)c1C)O[C@](C)(CC/C=C(\C)CC/C=C(\C)CCC=C(C)C)CC2 |  |  | inactive | 
4 | COc1cccc(COc2cc3c(c(C)c2C)O[C@](C)(CC/C=C(\C)CC/C=C(\C)CCC=C(C)C)CC3)c1 |  |  | inactive | 
5 | COc1cc(COc2c(C)c(C)c3c(c2C)CC[C@@](C)(CC/C=C(\C)CC/C=C(\C)CCC=C(C)C)O3)cc(OC)c1 |  |  | inactive | 
6 | Cc1c(C)c2c(c(C)c1OC(=O)[C@@H](N)CCCCN)CC[C@@](C)(CCCC(C)CCCC(C)CCCC(C)C)O2 (some centres undefined) |  | 12 |  | 
7 | CC(C)=CCC/C(C)=C/CC/C(C)=C/CC[C@]1(C)CCc2cc(OC/C=C(\C)CC/C=C(\C)CCC=C(C)C)c(C)c(C)c2O1 |  |  | inactive | 
8 | COc1cccc(COc2c(C)c(C)c3c(c2C)CC[C@@](C)(CC/C=C(\C)CC/C=C(\C)CCC=C(C)C)O3)c1 |  |  | inactive | 
9 | CC(C)=CCC/C(C)=C/CC/C(C)=C/CC[C@]1(C)CCc2cc(OC/C=C(\C)CC/C=C(\C)CCC=C(C)C)cc(C)c2O1 |  |  | inactive | 
10 | COc1cc(COc2cc3c(c(C)c2C)O[C@](C)(CC/C=C(\C)CC/C=C(\C)CCC=C(C)C)CC3)cc(OC)c1 |  |  | inactive | 
11 | CC(C)=CCCOc1cc2c(c(C)c1C)O[C@](C)(CC/C=C(\C)CC/C=C(\C)CCC=C(C)C)CC2 |  |  | inactive | 
12 | Cc1cc(C)c2c(c1C)O[C@](C)(CCCC(C)CCCC(C)CCCC(C)C)CC2 (some centres undefined) |  | 329 |  | 
13 | CC(C)=CCC/C(C)=C/CC/C(C)=C/CC[C@]1(C)CCc2c(C)c(OC/C=C(\C)CC/C=C(\C)CCC=C(C)C)c(C)c(C)c2O1 |  |  | inactive | 
14 | CC(C)=CCC/C(C)=C/CC/C(C)=C/CC[C@]1(C)CCc2cc(O)c(C)c(C)c2O1 [GAMMA-TOCOTRIENOL] | > 10 | 11.4 |  | inhibition (INH) [7]: 50%
15 | CC(C)=CCC/C(C)=C/CC/C(C)=C/CC[C@]1(C)CCc2cc(OCCC(C)C)c(C)c(C)c2O1 |  |  | inactive | 

Second part, led by results:

Row | IC50 [1] [µM] | IC50 [2] [µM] | SMILES | Activity [3] | other results
16 | > 10 | > 20 | CC(C)=CCC/C(C)=C/CC/C(C)=C/CC[C@]1(C)CCc2c(C)c(O)c(C)c(C)c2O1 [ALPHA-TOCOTRIENOL] |  | 
17 | > 10 | > 20 | CC(C)=CCC/C(C)=C/CC/C(C)=C/CC[C@]1(C)CCc2cc(OC(=O)Nc3ccccc3)cc(C)c2O1 |  | 
18 | > 10 | > 20 | CC(C)=CCC/C(C)=C/CC/C(C)=C/CC[C@]1(C)CCc2cc(OC(=O)NS(=O)(=O)c3ccccc3)c(C)c(C)c2O1 |  | 
19 | > 10 | 6.1 | CC(C)=CCC/C(C)=C/CC/C(C)=C/CC[C@]1(C)CCc2c(C)c(OC(=O)NS(=O)(=O)c3ccc(C)cc3)c(C)c(C)c2O1 |  | 
20 | > 10 | > 20 | CC(C)=CCC/C(C)=C/CC/C(C)=C/CC[C@]1(C)CCc2cc(OC(=O)NS(=O)(=O)c3ccc(Cl)cc3)cc(C)c2O1 |  | 
21 | 6.6 | > 20 | CC(C)=CCC/C(C)=C/CC/C(C)=C/CC[C@]1(C)CCc2cc(OC(=O)NS(=O)(=O)c3ccc(C)cc3)cc(C)c2O1 | Active | 
22 | > 10 | > 20 | CC(C)=CCC/C(C)=C/CC/C(C)=C/CC[C@]1(C)CCc2cc(OC(=O)NCc3ccccc3)c(C)c(C)c2O1 | Active | 
23 | > 10 | > 20 | CC(C)=CCC/C(C)=C/CC/C(C)=C/CC[C@]1(C)CCc2c(C)c(OC(=O)NC(=O)Oc3ccccc3)c(C)c(C)c2O1 |  | 
24 | > 10 | 2.4 | CC(C)=CCC/C(C)=C/CC/C(C)=C/CC[C@]1(C)CCc2cc(OC(=O)NS(=O)(=O)c3ccc(C)cc3)c(C)c(C)c2O1 |  | IC50 [4]: 2 µM; Ratio IC50 [5]: 2
25 | 7.2 | > 20 | CC(C)=CCC/C(C)=C/CC/C(C)=C/CC[C@]1(C)CCc2c(C)c(OC(=O)NCc3ccccc3)c(C)c(C)c2O1 |  | Activity [6]: 8%
26 |  | 5.6 | CC(C)=CCC/C(C)=C/CC/C(C)=C/CC[C@]1(C)CCc2cc(OC(=O)NC(=O)Oc3ccccc3)cc(C)c2O1 |  | 
27 | > 10 | 6.1 | CC(C)=CCC/C(C)=C/CC/C(C)=C/CC[C@]1(C)CCc2cc(OC(=O)NS(=O)(=O)c3ccccc3)cc(C)c2O1 |  | 
28 | > 10 | > 20 | CC(C)=CCC/C(C)=C/CC/C(C)=C/CC[C@]1(C)CCc2cc(OC(=O)NCc3ccccc3)cc(C)c2O1 |  | 
29 | > 10 | > 20 | CC(C)=CCC/C(C)=C/CC/C(C)=C/CC[C@]1(C)CCc2cc(OC(=O)Nc3ccccc3)c(C)c(C)c2O1 |  | 
30 | > 10 | > 20 | CC(C)=CCC/C(C)=C/CC/C(C)=C/CC[C@]1(C)CCc2c(C)c(OC(=O)Nc3ccccc3)c(C)c(C)c2O1 |  | 
31 | > 10 | 4.5 | CC(C)=CCC/C(C)=C/CC/C(C)=C/CC[C@]1(C)CCc2c(C)c(OC(=O)NS(=O)(=O)c3ccccc3)c(C)c(C)c2O1 |  | 
32 |  | > 20 | CC(C)=CCC/C(C)=C/CC/C(C)=C/CC[C@]1(C)CCc2cc(OC(=O)NC(=O)Oc3ccccc3)c(C)c(C)c2O1 |  | 
33 | > 10 | 5.1 | CC(C)=CCC/C(C)=C/CC/C(C)=C/CC[C@]1(C)CCc2c(C)c(OC(=O)NS(=O)(=O)c3ccc(Cl)cc3)c(C)c(C)c2O1 |  | 
34 | > 10 | > 20 | CC(C)=CCC/C(C)=C/CC/C(C)=C/CC[C@]1(C)CCc2cc(OC(=O)NS(=O)(=O)c3ccc(Cl)cc3)c(C)c(C)c2O1 |  | 
